Results taken from ChEMBL document CHEMBL4725282, “Discovery of a Conformationally Constrained Oxazolidinone with Improved Safety and Efficacy Profiles for the Treatment of Multidrug-Resistant Tuberculosis” (J Med Chem, 2020).
In brackets after ≈: the same amount, converted by molar mass. Activity calls are given as the source filed them. The calls are words filed in the database; no cut-off is given here.

What was measured:
[1] = system: Mycobacterium tuberculosis; assay: Antitubercular activity against Mycobacterium tuberculosis isolate 12525 incubated for 7 days by microplate alamar blue assay; format: functional; conditions: isolate 12525, 168 h, time 7 day
Procedure, shortened: (§1)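 MIC determined by microplate alamar blue assay (MABA) following a published protocol.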

Vero = assay: Cytotoxicity against African green monkey Vero cells assessed as reduction in cell viability measured after 48 hrs by MTT assay; format: cell-based; conditions: Chlorocebus sabaeus
Procedure, shortened: (§2)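 Cytotoxicity on Vero or HepG2 cells by MTT assay, run as previously reported.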

[2] = target: T1, Amine oxidase [flavin-containing] B (Homo sapiens, UniProt P27338); assay: Inhibition of recombinant human MAOB expressed in baculovirus infected insect cells using kynuramine as substrate measured after 20 mins by LC-MS/MS analysis
T1 sequence (P27338 whole entry): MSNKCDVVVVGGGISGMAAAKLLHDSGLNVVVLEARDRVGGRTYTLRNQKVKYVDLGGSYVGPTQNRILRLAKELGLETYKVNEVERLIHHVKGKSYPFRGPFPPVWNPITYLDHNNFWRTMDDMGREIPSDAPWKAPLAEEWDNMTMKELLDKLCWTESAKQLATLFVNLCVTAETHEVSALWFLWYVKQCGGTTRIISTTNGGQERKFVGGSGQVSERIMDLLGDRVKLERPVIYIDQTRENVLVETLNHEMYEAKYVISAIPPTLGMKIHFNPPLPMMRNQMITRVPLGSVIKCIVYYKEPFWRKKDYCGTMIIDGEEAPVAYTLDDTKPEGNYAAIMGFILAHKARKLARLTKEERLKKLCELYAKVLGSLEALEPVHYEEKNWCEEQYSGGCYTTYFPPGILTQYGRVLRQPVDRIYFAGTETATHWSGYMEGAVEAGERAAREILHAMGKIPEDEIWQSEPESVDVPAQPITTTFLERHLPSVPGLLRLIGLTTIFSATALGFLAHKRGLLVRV
Procedure, shortened: (§3)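 Recombinant human MAO-A or MAO-B (50 μg/mL) in 100 mM potassium phosphate pH 7.4 with 5 mM MgCl2. Kynuramine substrate at 50 μM (MAO-A) or 25 μM (MAO-B). […] 4-Hydroxyquinoline formation measured by LC-MS/MS versus vehicle; IC50 derived.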

HepG2 = assay: Cytotoxicity against human HepG2 cells assessed as reduction in cell viability measured after 48 hrs by MTT assay; format: cell-based; conditions: HepG2, 48 h; procedure, shortened: as §2
[3] = Stability in CD-1 mouse liver microsome assessed as parent compound remaining at 1 uM measured after 30 mins in presence of NADPH by LC-MS/MS analysis; format: ADME; conditions: liver microsomes, read-out: Stabilty
Procedure, shortened: (§4)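 Liver microsomes (male CD-1 mouse or pooled human), 1 mg/mL protein, compound 1 µM, 37°C with shaking. Started with 1 mM NADPH or run without cofactor. Quenched with ice-cold ACN/MeOH containing internal standard. Parent quantified by LC-MS/MS; 30 min concentration normalised to time zero.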

[4] = system: Mycobacterium tuberculosis; assay: Antitubercular activity against Mycobacterium tuberculosis H37Rv incubated for 7 days by microplate alamar blue assay; format: functional; conditions: Mycobacterium tuberculosis, H37Rv, 168 h, time 7 day; read-out: MIC; procedure, shortened: as §1
[5] = Stability in CD-1 mouse liver microsome at 1 uM measured after 30 mins in absence of NADPH by LC-MS/MS analysis; format: ADME; conditions: microsomes, 0.5 h; procedure, shortened: as §4
[6] = Inhibition of mitochondrial protein synthesis in rat H9c2 cells measured after 5 days by ELISA; format: cell-based; conditions: H9c2, 120 h
Procedure, shortened: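 H9C2 cells in DMEM with 10% FBS, seeded 1500/well. After 18 h, compound added at final 0.03–200 μM (3-fold series), then 5 days at 37 °C, 5% CO2; 0.5% DMSO negative control. MPS inhibition read by MitoBiogenesis In-Cell ELISA; IC50 calculated.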

[7] = target: T2, Amine oxidase [flavin-containing] A (Homo sapiens, UniProt P21397); assay: Inhibition of recombinant human MAOA expressed in baculovirus infected insect cells using kynuramine as substrate measured after 20 mins by LC-MS/MS analysis; procedure, shortened: as §3
T2 sequence (P21397 whole entry): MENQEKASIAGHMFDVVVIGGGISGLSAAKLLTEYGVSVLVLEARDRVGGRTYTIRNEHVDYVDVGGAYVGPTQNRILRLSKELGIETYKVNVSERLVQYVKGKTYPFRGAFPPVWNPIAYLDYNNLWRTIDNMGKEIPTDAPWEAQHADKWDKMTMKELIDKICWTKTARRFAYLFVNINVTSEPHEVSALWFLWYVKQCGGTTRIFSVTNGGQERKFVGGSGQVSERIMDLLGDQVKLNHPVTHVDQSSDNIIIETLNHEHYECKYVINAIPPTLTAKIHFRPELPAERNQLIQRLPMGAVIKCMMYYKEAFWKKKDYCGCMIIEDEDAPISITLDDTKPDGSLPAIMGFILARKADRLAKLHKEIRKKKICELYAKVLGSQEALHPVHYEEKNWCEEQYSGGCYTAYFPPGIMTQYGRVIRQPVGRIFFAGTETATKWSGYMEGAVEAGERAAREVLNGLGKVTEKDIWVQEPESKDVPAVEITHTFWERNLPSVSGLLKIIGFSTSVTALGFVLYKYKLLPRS

[8] = system: Mycobacterium tuberculosis; assay: (§5) Antitubercular activity against Mycobacterium tuberculosis H37Rv infected in Balb/c mouse assessed as reduction in lung bacterial burden at 25 to 100 mg/kg/day, po administered via gavage 5 times per week for 3 weeks starting from 10 days post-infection and measured 24 hrs post last dose; format: functional, organism-based; conditions: dose mg/kg/day 25-100, time 22.0 day
Procedure, shortened: (§6)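 Female SPF BALB/c mice, 6 per group, aerosol-infected with M. tuberculosis H37Rv to deposit 50-100 bacilli per lung. Compound suspended in 0.5% CMC, given by oral gavage from day 10 post-infection, 5 times per week for 3 weeks; controls got 0.5% CMC. Lungs harvested the day after the last dose, homogenised, diluted in HBSS, plated on 7H11 agar in duplicate, incubated 3 weeks at 37 °C. Result expressed as mean log10 CFU; t-test versus control.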

[9] = system: Mycobacterium tuberculosis; assay: Antitubercular activity against Mycobacterium tuberculosis H37Rv infected in Balb/c mouse assessed as reduction in lung bacterial burden at 50 to 100 mg/kg/day, po administered via gavage 5 times per week for 3 weeks starting from 10 days post-infection and measured 24 hrs post last dose; format: functional, organism-based; conditions: dose mg/kg/day 50-100, time 22.0 day; procedure, shortened: as §6
[10] = system: Mycobacterium tuberculosis; assay: as §5, with “as” for “as reduction in”, “burden by measuring colony forming unit” for “burden”, “at” for “at 25 to”, “dose (reference value: 7.102 +/- 0.152 log10CFU)” for “dose”; format: functional; conditions: time 22 day; procedure, shortened: as §6
[11] = Toxicity in Mycobacterium tuberculosis H37Rv infected Balb/c mouse assessed as change in body weight at 100 mg/kg/day, po administered via gavage 5 times per week for 3 weeks starting from 10 days post-infection (reference value: 21.29 +/- 0.84 g); format: organism-based; conditions: in vivo, 504 h, time 21 day
[12] = Toxicity in Mycobacterium tuberculosis H37Rv infected Balb/c mouse assessed as change in body weight at 25 mg/kg/day, po administered via gavage 5 times per week for 3 weeks starting from 10 days post-infection (reference value: 21.29 +/- 0.84 g); format: organism-based; conditions: in vivo, 504 h, time 21 day
[13] = system: Mycobacterium tuberculosis; assay: as §5, with “as” for “as reduction in”, “burden by measuring colony forming unit” for “burden”, “25” for “25 to 100”, “dose (reference value: 7.102 +/- 0.152 log10CFU)” for “dose”; format: functional; conditions: time 22 day; procedure, shortened: as §6

Compound | MIC [1] [µg/mL] | IC50 (Vero) [µg/mL] | IC50 [2] [µM] | IC50 (HepG2) [µg/mL] | remaining at 0.5 h, 1 µM [3] [%] | MIC [4] [µg/mL] | Stabilty [5] | IC50 [6] [µM] | IC50 [7] [µM] | Activity [8] | Activity [9] | Activity [10] [log10CFU] | Activity [11] [g] | Activity [12] [g] | Activity [13] [log10CFU]
CC(=O)NC[C@H]1CN(c2ccc(N3CCSCC3)c(F)c2)C(=O)O1 [SUTEZOLID] | 0.06 (≈ 0.17 µM) | > 64 | 0.7 | > 64 | 54.8 | 0.1 (≈ 0.283 µM) | Stable | 8.17 | 13 | – | – | – | – | – | –
CC(=O)NC[C@@H]1OC(=O)N2c3cc(F)c(N4CCSCC4)cc3OC[C@@H]12 | – | – | – | – | – | – | – | – | – | Active | – | – | – | – | –
CC(=O)NC[C@H]1CN(c2ccc(N3CCOCC3)c(F)c2)C(=O)O1 [LINEZOLID] | 0.23 (≈ 0.682 µM) | – | – | – | 111 | 0.32 (≈ 0.949 µM) | Stable | 7.98 | – | – | Active | 4.136 | 20.83 | – | –
NNC(=O)c1ccncc1 [ISONIAZID] | > 10 | – | – | – | – | 0.03 (≈ 0.219 µM) | – | – | – | – | – | – | – | 21.3 | 1.929
